# The source made the active and inactive calls. The rule behind the calls is not given here.
# How the values were obtained:
# [1] = molecular target: Protein cereblon/Bromodomain-containing protein 4 (Homo sapiens) (UniProt O60885+Q96SW2); test: Protac activity at Cereblon/BRD4 in human OPM2 cell lysate assessed as induction of BRD4 polyubiquitination incubated for 3 hrs by SDS-PAGE/immunoblot analysis; assay type: subcellular
# How it was run: (§1)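 In vitro ubiquitinylation reactions; the target (MCL1 or BRD4) was then immunoprecipitated and the immunoprecipitate immunoblotted for ubiquitin.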
# [2] = molecular target: T1, Protein cereblon/Induced myeloid leukemia cell differentiation protein Mcl-1 (Homo sapiens) (UniProt Q07820+Q96SW2); test: Protac activity at Cereblon/MCL1 in human HeLa cell lysate assessed as MCL1 degradation incubated for 3 hrs by SDS-PAGE/immunoblot analysis; assay type: subcellular
# T1 sequence (Q07820 whole entry, looked up): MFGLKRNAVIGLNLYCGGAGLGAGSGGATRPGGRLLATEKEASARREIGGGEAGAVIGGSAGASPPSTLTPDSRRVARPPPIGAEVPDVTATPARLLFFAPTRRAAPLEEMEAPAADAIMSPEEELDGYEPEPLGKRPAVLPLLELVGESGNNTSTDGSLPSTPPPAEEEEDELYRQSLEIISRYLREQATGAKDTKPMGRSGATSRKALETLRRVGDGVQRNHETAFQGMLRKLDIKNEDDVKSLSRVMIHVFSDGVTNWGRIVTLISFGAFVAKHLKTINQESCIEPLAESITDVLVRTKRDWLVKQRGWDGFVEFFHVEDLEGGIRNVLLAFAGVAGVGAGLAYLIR
# T1 sequence (Q96SW2 whole entry, looked up): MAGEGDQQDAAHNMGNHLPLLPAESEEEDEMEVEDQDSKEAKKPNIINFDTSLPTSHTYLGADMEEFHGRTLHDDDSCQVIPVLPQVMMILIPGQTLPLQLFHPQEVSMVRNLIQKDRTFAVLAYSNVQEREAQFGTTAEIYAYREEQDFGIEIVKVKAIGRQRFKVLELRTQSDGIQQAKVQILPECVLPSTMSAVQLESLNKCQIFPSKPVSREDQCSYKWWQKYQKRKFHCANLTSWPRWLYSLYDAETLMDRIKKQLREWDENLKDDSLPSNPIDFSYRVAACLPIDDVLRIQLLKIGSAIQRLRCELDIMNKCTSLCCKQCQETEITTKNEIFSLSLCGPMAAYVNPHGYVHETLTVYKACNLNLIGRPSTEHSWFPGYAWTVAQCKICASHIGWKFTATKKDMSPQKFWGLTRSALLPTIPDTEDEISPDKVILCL
# [3] = molecular target: T1, Protein cereblon/Induced myeloid leukemia cell differentiation protein Mcl-1 (Homo sapiens); test: Protac activity at Cereblon/MCL1 in human OPM2 cells after 48 hrs by immunoblot analysis; assay type: cell-based
# How it was run: (§2)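 OPM2 multiple myeloma cells, wild type or CRBN-knockout, were treated for 48 h with degrader or DMSO vehicle. MCL1 long and short isoforms were detected by immunoblot and levels compared with DMSO controls.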
# [4] = molecular target: T2, Induced myeloid leukemia cell differentiation protein Mcl-1 (Homo sapiens, UniProt Q07820); test: Binding affinity to MCL1 short isoform in human OPM2 incubated overnight using biotin labelled compound by streptavidin based immunoprecipitation method
# T2 sequence (Q07820 whole entry, canonical isoform): as the sequence (Q07820 whole entry, looked up) above
# [5] = molecular target: T2, Induced myeloid leukemia cell differentiation protein Mcl-1; test: Binding affinity to MCL1 long isoform in human OPM2 incubated overnight using biotin labelled compound by streptavidin based immunoprecipitation method
# [6] = molecular target: T1, Protein cereblon/Induced myeloid leukemia cell differentiation protein Mcl-1 (Homo sapiens); test: Protac activity at Cereblon/MCL1 in human OPM2 cell lysate assessed as induction of MCL1 polyubiquitination incubated for 3 hrs by SDS-PAGE/immunoblot analysis; assay type: subcellular; how it was run: as §1
# [7] = molecular target: T1, Protein cereblon/Induced myeloid leukemia cell differentiation protein Mcl-1 (Homo sapiens); test: Protac activity at Cereblon/MCL1 short isoform in wild type human OPM2 cells assessed as MCL1 short isoform abundance at 500 nM after 48 hrs by immunoblot analysis relative to control; assay type: cell-based
# How it was run: (§3)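 OPM2 wild-type cells, run alongside the CRBN-/- line, were treated for 48 h with compound or DMSO. The MCL1 long and short isoforms were then measured by immunoblot against the DMSO control.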
# [8] = molecular target: T1, Protein cereblon/Induced myeloid leukemia cell differentiation protein Mcl-1 (Homo sapiens); test: Protac activity at Cereblon/MCL1 long isoform in wild type human OPM2 cells at 250 nM after 48 hrs by immunoblot analysis relative to control; assay type: cell-based; how it was run: as §2
# [9] = Half-life in human liver microsome pre-incubated for 10 mins followed by addition of NADPH regenerating system after 5 to 60 mins by LC/MS/MS analysis; assay type: ADME; settings: liver microsomes
# [10] = molecular target: T2, Induced myeloid leukemia cell differentiation protein Mcl-1; test: Induction of MCL1 long isoform degradation in CRBN-/- human OPM2 cells assessed as protein abundance at 50 nM after 48 hrs by immunoblot analysis relative to control; assay type: cell-based; how it was run: as §2
# [11] = molecular target: T2, Induced myeloid leukemia cell differentiation protein Mcl-1; test: Induction of MCL1 long isoform degradation in CRBN-/- human OPM2 cells assessed as protein abundance at 500 nM after 48 hrs by immunoblot analysis relative to control; assay type: cell-based; how it was run: as §2
# [12] = molecular target: T1, Protein cereblon/Induced myeloid leukemia cell differentiation protein Mcl-1 (Homo sapiens); test: Protac activity at Cereblon/MCL1 short isoform in wild type human OPM2 cells assessed as MCL1 short isoform abundance at 250 nM after 48 hrs by immunoblot analysis relative to control; assay type: cell-based; how it was run: as §3
# [13] = molecular target: T1, Protein cereblon/Induced myeloid leukemia cell differentiation protein Mcl-1 (Homo sapiens); test: Protac activity at Cereblon/MCL1 long isoform in wild type human OPM2 cells at 500 nM after 48 hrs by immunoblot analysis relative to control; assay type: cell-based; how it was run: as §2
# [14] = molecular target: T2, Induced myeloid leukemia cell differentiation protein Mcl-1; test: Induction of MCL1 short isoform degradation in CRBN-/- human OPM2 cells assessed as protein abundance at 250 nM after 48 hrs by immunoblot analysis relative to control; assay type: cell-based; how it was run: as §2
# [15] = molecular target: T2, Induced myeloid leukemia cell differentiation protein Mcl-1; test: Induction of MCL1 short isoform degradation in CRBN-/- human OPM2 cells assessed as protein abundance at 100 nM after 48 hrs by immunoblot analysis relative to control; assay type: cell-based; how it was run: as §2
# [16] = molecular target: T1, Protein cereblon/Induced myeloid leukemia cell differentiation protein Mcl-1 (Homo sapiens); test: Protac activity at Cereblon/MCL1 long isoform in wild type human OPM2 cells at 100 nM after 48 hrs by immunoblot analysis relative to control; assay type: cell-based; how it was run: as §2
# [17] = molecular target: T2, Induced myeloid leukemia cell differentiation protein Mcl-1; test: Induction of MCL1 long isoform degradation in CRBN-/- human OPM2 cells assessed as protein abundance at 100 nM after 48 hrs by immunoblot analysis relative to control; assay type: cell-based; how it was run: as §2
# [18] = molecular target: T1, Protein cereblon/Induced myeloid leukemia cell differentiation protein Mcl-1 (Homo sapiens); test: Protac activity at Cereblon/MCL1 short isoform in wild type human OPM2 cells assessed as MCL1 short isoform abundance at 100 nM after 48 hrs by immunoblot analysis relative to control; assay type: cell-based; how it was run: as §3
# [19] = molecular target: T1, Protein cereblon/Induced myeloid leukemia cell differentiation protein Mcl-1 (Homo sapiens); test: Protac activity at Cereblon/MCL1 long isoform in wild type human OPM2 cells assessed as protein abundance at 50 nM after 48 hrs by immunoblot analysis relative to control; assay type: cell-based; how it was run: as §2
# [20] = molecular target: T2, Induced myeloid leukemia cell differentiation protein Mcl-1; test: Induction of MCL1 short isoform degradation in CRBN-/- human OPM2 cells assessed as protein abundance at 500 nM after 48 hrs by immunoblot analysis relative to control; assay type: cell-based; how it was run: as §2
# [21] = molecular target: T1, Protein cereblon/Induced myeloid leukemia cell differentiation protein Mcl-1 (Homo sapiens); test: Protac activity at Cereblon/MCL1 short isoform in wild type human OPM2 cells assessed as MCL1 short isoform abundance at 50 nM after 48 hrs by immunoblot analysis relative to control; assay type: cell-based; how it was run: as §3
# [22] = molecular target: T2, Induced myeloid leukemia cell differentiation protein Mcl-1; test: Binding affinity to His-tagged biotinylated human MCL1 by surface plasmon resonance method
# [23] = molecular target: T2, Induced myeloid leukemia cell differentiation protein Mcl-1; test: Induction of MCL1 long isoform degradation in CRBN-/- human OPM2 cells assessed as protein abundance at 250 nM after 48 hrs by immunoblot analysis relative to control; assay type: cell-based; how it was run: as §2
# [24] = molecular target: T2, Induced myeloid leukemia cell differentiation protein Mcl-1; test: Induction of MCL1 short isoform degradation in CRBN-/- human OPM2 cells assessed as protein abundance at 50 nM after 48 hrs by immunoblot analysis relative to control; assay type: cell-based; how it was run: as §2
# Chain of Protein cereblon/Bromodomain-containing protein 4 (Homo sapiens) (Q96SW2 whole entry, looked up, other chains not shown): as the sequence (Q96SW2 whole entry, looked up) above
smiles,measurement,setting,value
Cc1sc2c(c1C)C(c1ccc(Cl)cc1)=N[C@@H](CC(=O)NCCCCNC(=O)COc1cccc3c1C(=O)N(C1CCC(=O)NC1=O)C3=O)c1nnc(C)n1-2 (stereo partly specified),Activity,[1],Active
Cc1nn(C)c(COc2ccc(N3CCN(C(=O)COc4cccc5c4C(=O)N(C4CCC(=O)NC4=O)C5=O)CC3)cc2)c1-c1cccc2c(CCCOc3cccc4ccccc34)c(C(=O)O)n(CCN3CCOCC3)c12 (stereo unspecified),Activity,[2],inactive
same,Activity,[3],inactive
Cc1nn(C)c(COc2ccc(N3CCN(C(=O)CCCNC(=O)COc4cccc5c4C(=O)N(C4CCC(=O)NC4=O)C5=O)CC3)cc2)c1-c1cccc2c(CCCOc3cccc4ccccc34)c(C(=O)O)n(CCN3CCOCC3)c12 (stereo unspecified),Activity,[2],inactive
same,Activity,[3],inactive
Cc1nn(C)c(COc2ccc(N3CCN(C(=O)CCC(=O)NCCCOCCOCCOCNC(=O)COc4cccc5c4C(=O)N(C4CCC(=O)NC4=O)C5=O)CC3)cc2)c1-c1cccc2c(CCCOc3cccc4ccccc34)c(C(=O)O)n(CCN3CCOCC3)c12 (stereo unspecified),Activity,[2],inactive
same,Activity,[3],inactive
Cc1nn(C)c(COc2ccc(N3CCN(S(=O)(=O)N(C)C)CC3)cc2)c1-c1cccc2c(CCCOc3cccc4ccccc34)c(C(=O)O)n(CCN3CCN(C(=O)CCCC[C@@H]4SC[C@@H]5NC(=O)N[C@@H]54)CC3)c12,Activity,[4],Active
same,Activity,[5],Active
Cc1nn(C)c(COc2ccc(N3CCN(S(=O)(=O)N(C)C)CC3)cc2)c1-c1cccc2c(CCCOc3cccc4ccccc34)c(C(=O)O)n(CCN3CCN(C(=O)CCC(=O)NCCCOCCOCCOCCCNC(=O)COc4cccc5c4C(=O)N(C4CCC(=O)NC4=O)C5=O)CC3)c12 (stereo unspecified),Activity,[6],Active
Cc1nn(C)c(COc2ccc(N3CCN(S(=O)(=O)N(C)C)CC3)cc2)c1-c1cccc2c(CCCOc3cccc4ccccc34)c(C(=O)O)n(CCN3CCOCC3)c12,Activity,[7],374%
same,Activity,[8],237%
same,half-life,[9],21.7 min
same,Activity,[10],140%
same,Activity,[11],183%
same,Activity,[12],287%
same,Activity,[13],275%
same,Activity,[14],154%
same,Activity,[15],111%
same,Activity,[16],195%
same,Activity,[17],152%
same,Activity,[18],148%
same,Activity,[19],140%
same,Activity,[20],286%
same,Activity,[21],110%
same,Kd,[22],19 nM
same,Activity,[23],162%
same,Activity,[24],100%
Cc1nn(C)c(COc2ccc(N3CCN(C(=O)CCC(=O)NCCCOCCOCCOCCCNC(=O)CCCC[C@@H]4SC[C@@H]5NC(=O)N[C@@H]54)CC3)cc2)c1-c1cccc2c(CCCOc3cccc4ccccc34)c(C(=O)O)n(CCN3CCOCC3)c12,Activity,[4],Active
same,Activity,[5],Active
Cc1nn(C)c(COc2ccc(N3CCN(S(=O)(=O)N(C)C)CC3)cc2)c1-c1cccc2c(CCCOc3cccc4ccccc34)c(C(=O)NCCCCNC(=O)COc3cccc4c3C(=O)N(C3CCC(=O)NC3=O)C4=O)n(CCN3CCOCC3)c12 (stereo unspecified),Activity,[2],inactive

# Reference: ChEMBL document CHEMBL4396889, “From Inhibition to Degradation: Targeting the Antiapoptotic Protein Myeloid Cell Leukemia 1 (MCL1)” (J Med Chem, 2019)
